Test results: the array DNA melting data of Ke et al. (doi:10.1101/2024.01.08.574731)

Key:
[1] = folding enthalpy; higher = less favourable; fluorescence melt of hairpins on a sequencing array, two-state fit; conditions: sodium 0.088 M
Method in brief: (§1)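 In 50 mM Na-HEPES pH 8.0 containing 25 mM NaCl, hairpins from the library on a sequenced MiSeq flow cell were imaged for Cy3 fluorescence at 2.5 °C steps up to 60 °C, with Cy3 and quencher oligos annealed. After normalisation to pre-quench Cy3 and to control constructs, two-state fits with bootstrapping gave melting temperature and folding enthalpy. Four replicates were combined by inverse-variance weighting, and fitted temperatures were shifted up by 9.35 °C to match UV melts.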

[2] = melting temperature; fluorescence melt of hairpins on a sequencing array, two-state fit, raised by 9.35 °C to match UV melts; conditions: sodium 0.088 M
Method in brief: as §1

GGAATGGGAAACTATTCC (((((.(....).)))))
folding enthalpy [1]: -25.9 kcal/mol
Tm [2]: 42.3 °C

GGACACGAAAGTGTGTCC ((((((....)))..)))
folding enthalpy [1]: -30.6 kcal/mol
Tm [2]: 55.5 °C

GGGCTCGGAAACGGGTCC ((.(.((....)).).))
folding enthalpy [1]: -34.5 kcal/mol
Tm [2]: 48.6 °C

GATCCTTAACAGGATC ((((((....))))))
folding enthalpy [1]: -36.3 kcal/mol
Tm [2]: 49 °C

GGCATCGAAAGATCCGCC ((((((....)))..)))
folding enthalpy [1]: -19.2 kcal/mol
Tm [2]: 49.3 °C

GGCCTGGCGAAAGCCGCC (((..(((....))))))
folding enthalpy [1]: -15.5 kcal/mol
Tm [2]: 48.7 °C

GCACATGGAAACATGTGC (((((((....)))))))
folding enthalpy [1]: -43.4 kcal/mol
Tm [2]: 67.4 °C

GATATACGAAAGTAGATC (((.(((....))).)))
folding enthalpy [1]: -31.1 kcal/mol
Tm [2]: 44.1 °C

GATCGACATTCGATC ((((((...))))))
folding enthalpy [1]: -36.1 kcal/mol
Tm [2]: 49.9 °C

GCCATCGAAAGATTCGGC ((((((....)))..)))
folding enthalpy [1]: -21 kcal/mol
Tm [2]: 36.9 °C

GTATGCTCGAAAGAGTAC (((..(((....))))))
folding enthalpy [1]: -10.5 kcal/mol
Tm [2]: 26.7 °C

GATCGTCTATACGATC ((((((....))))))
folding enthalpy [1]: -38.9 kcal/mol
Tm [2]: 54.8 °C

GCGGTAAGCCGC ((((....))))
folding enthalpy [1]: -23.3 kcal/mol
Tm [2]: 57.7 °C

GATCGAGTTATCGATC ((((((....))))))
folding enthalpy [1]: -41.7 kcal/mol
Tm [2]: 58.6 °C

GATCTTGCAGAAGATC ((((((....))))))
folding enthalpy [1]: -34.8 kcal/mol
Tm [2]: 46.8 °C

GGTTATCGAAAGATTACC (((.(((....))).)))
folding enthalpy [1]: -31.1 kcal/mol
Tm [2]: 43.5 °C

GGGTATACGAAAGTACCC (((..(((....))))))
folding enthalpy [1]: -24.4 kcal/mol
Tm [2]: 45.6 °C

GATCTGTAAACAGATC ((((((....))))))
folding enthalpy [1]: -39.5 kcal/mol
Tm [2]: 50.3 °C

GATCAGTAAACTGATC ((((((....))))))
folding enthalpy [1]: -37.4 kcal/mol
Tm [2]: 50.8 °C

GCCCTTCGAAAGAAGGC (((.(((....))))))
folding enthalpy [1]: -21.4 kcal/mol
Tm [2]: 52.9 °C

CGGCGCGGAAACGCTCCG (((.(((....))).)))
folding enthalpy [1]: -33.7 kcal/mol
Tm [2]: 56.5 °C

GGGAATGGAAACATTCCC (((((((....)))))))
folding enthalpy [1]: -54.2 kcal/mol
Tm [2]: 62 °C

GATGAGGGAAACCTCGTC ((.((((....)))).))
folding enthalpy [1]: -22.3 kcal/mol
Tm [2]: 47.9 °C

GCCAACGAAAGTTTGGGC ((((((....)))..)))
folding enthalpy [1]: -26.9 kcal/mol
Tm [2]: 46 °C

GTGGGCGAAAGCCAGCAC ((((((....)))..)))
folding enthalpy [1]: -12.8 kcal/mol
Tm [2]: 46.5 °C

GATCCGATCCCGGATC ((((((....))))))
folding enthalpy [1]: -38.9 kcal/mol
Tm [2]: 55.6 °C

GGATTAGGAAACTGATCC ((((.((....)).))))
folding enthalpy [1]: -33.7 kcal/mol
Tm [2]: 41.8 °C

CGCGACCGGAAACGGGCG (((..(((....))))))
folding enthalpy [1]: -11.7 kcal/mol
Tm [2]: 60 °C

GGGTAGGAAACTACCC ((((((....))))))
folding enthalpy [1]: -29.6 kcal/mol
Tm [2]: 58.8 °C

GATCCCGATTGGGATC ((((((....))))))
folding enthalpy [1]: -36 kcal/mol
Tm [2]: 59.1 °C

GTGGCCGGAAACGGCTGC (..((((....))))..)
folding enthalpy [1]: -13 kcal/mol
Tm [2]: 51.9 °C

GTTGTCGGAAACGGTAAC (((..((....))..)))
folding enthalpy [1]: -21.9 kcal/mol
Tm [2]: 33.1 °C

GTGATGCCGAAAGGCCAC (((..(((....))))))
folding enthalpy [1]: -13.5 kcal/mol
Tm [2]: 41.6 °C

GCCTTACCGAAAGGTGGC (((..(((....))))))
folding enthalpy [1]: -23.6 kcal/mol
Tm [2]: 48.8 °C

GGGCAAACGAAAGTTCCC (((..(((....))))))
folding enthalpy [1]: -19.5 kcal/mol
Tm [2]: 35.6 °C

GTTGGCCGAAAGGCTAAC (((.(((....))).)))
folding enthalpy [1]: -28.6 kcal/mol
Tm [2]: 58.3 °C

GAGTGCGAAAGCATTCTC ((((((....)))..)))
folding enthalpy [1]: -21.5 kcal/mol
Tm [2]: 52.3 °C

GCCTAATCGAAAGATGGC (((..(((....))))))
folding enthalpy [1]: -27.4 kcal/mol
Tm [2]: 44.1 °C

GATCAGCAACTGATC ((((((...))))))
folding enthalpy [1]: -33.8 kcal/mol
Tm [2]: 45.6 °C

GCTTGTGGAAACACAAAC (.(((((....))))).)
folding enthalpy [1]: -13.8 kcal/mol
Tm [2]: 36.3 °C

GATCGGGGGTCCGATC ((((((....))))))
folding enthalpy [1]: -34.3 kcal/mol
Tm [2]: 57 °C

GATTGCGAAAGCAGAATC ((((((....)))..)))
folding enthalpy [1]: -13.8 kcal/mol
Tm [2]: 35.4 °C

CGATACGGAAACGTCTCG (((.(((....))).)))
folding enthalpy [1]: -33.7 kcal/mol
Tm [2]: 42 °C

GATCTGCGAAAGCAAATC (((.(((....))).)))
folding enthalpy [1]: -18.4 kcal/mol
Tm [2]: 36.5 °C

GGGTCAGGAAACTGGCTC (.(.(((....))).).)
folding enthalpy [1]: -24.5 kcal/mol
Tm [2]: 39.8 °C

GATATGCGAAAGCACATC (((.(((....))).)))
folding enthalpy [1]: -19.1 kcal/mol
Tm [2]: 39.3 °C
